# Compounds with a hit are over-represented: about 5.1% of the library has one in this group of screens.
# STAT1 inh = STAT1 signaling inhibitors, primary screen, cell-based, HTS, luciferase reporter | NIH 3T3 STAT1-luciferase reporter, IFN-gamma, luminescence | inhibition, % at 5.5 µM | 200,000 compounds, 0.35% hits;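 active = inhibition above a set limit, the mean inhibition across all tested compounds plus 3 SD, cut at about 34% in these data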;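 also: 0% = IFN-gamma with DMSO and 100% = IFN-gamma with 300 µM nifuroxazide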
# STAT3 act = IL-6 driven STAT3 reporter potentiators, primary screen, U3A cells, luciferase, luminescence, MLSCN library. IL-6 STAT3-luciferase reporter; 100% = signal with IL-6 EC80 alone. activation (% of control), % at 5.6 µM. 190,000 compounds, 0.91% hits. AID 871, 2007;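 active = activation above the screen-wide mean of compound activation plus 3 SD, cut at about 130% in these data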;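 also: 0% = background luminescence of wells with medium and substrate only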
#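 System – human U3A cells carrying STAT3-luciferase construct · Probe or stimulus – Interleukin-6, 33 ng/mL · Schedule – compound 1 h, then IL-6 6 h at 37 °C · Signal – luminescence from STAT3-driven luciferase reporter · Evaluation – percent of IL-6-only median luminescence · Benchmarks – IL-6-only high control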
# STAT1 activator = STAT1 signaling activators, primary screen, cell-based, HTS, luciferase reporter; AID 932, 2007; 200,000 compounds, 2.6% hits; NIH 3T3 STAT1-luciferase reporter, IFN-gamma, luminescence; 100% = IFN-gamma alone, no compound; activation (% of control), % at 5.5 µM;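 active = activation above the screen-wide mean activation plus 3 SD, cut at about 130% in these data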;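 also: raw ratio to IFN-gamma control signal so 100% means no change and 0% no light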
# STAT3 inh = IL-6 driven STAT3 reporter inhibitors, primary screen, U3A cells, luciferase, luminescence, MLSCN library; 190,000 compounds, 0.89% hits; inhibition, % at 5.5 µM; IL-6 STAT3-luciferase reporter; host cell line lacks STAT1;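 active = inhibition above the mean inhibition across all screened compounds plus 3 SD, cut at about 44% in these data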;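 also: 0% = DMSO only wells and 100% = 100 µM nifuroxazide control wells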
# APP 5'UTR act = activators of APP 5'UTR luciferase reporter, primary screen, SH-SY5Y cells. SH-SY5Y APP 5'UTR luciferase reporter, luminescence; zero percent = DMSO vehicle wells. activation, % at 2 µM. 190,000 compounds, 1% hits. AID 1276, 2008;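 active = activation above a set limit, based on mean plus 3 SD of controls, cut at about 140% in these data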
# NF-kB expr up = activators of NF-kB expression in neurons, primary screen, cell-based, HTS; 190,000 compounds, 1.6% hits; human neuronal cells, NF-kB reporter expression; active compounds read high; AID 1239, 2008; fold change at 12.5 µM; in the data active = fold change above about 3.3
# An asterisk follows results filed as active; . = not tested or not shown.
SMILES,STAT1 inh,STAT3 act,STAT1 activator,STAT3 inh,APP 5'UTR act,NF-kB expr up
COc1cccc(-c2cc(C(=O)N3CCCCCC3)no2)c1,-25,81,122,28,151*,7.2*
Fc1cccc(/C=N/NC(=S)Nc2ccccc2Cl)c1,-35,99,131*,2,14,1.7
COc1ccc(-c2cc(C(=O)NC(C)C)no2)cc1,-43,92,144*,10,106,3.7*
COc1cccc(Sc2ccccc2/C=N/NC(N)=O)c1,2,102,96,-2,-65,1.1
CC(C)C(=O)Nc1ccc(S(=O)(=O)Nc2ccccn2)cc1,6,100,95,2,18,1
COc1ccc(-c2cc(=O)c3cc(C)ccc3[nH]2)cc1,-55,90,150*,9,99,6.5*
N#Cc1cccnc1Nc1ccc(Cl)cc1,-1,85,101,22,1,1.1
S=C(Nc1ccccn1)Nc1ccccc1Cl,-30,102,124,3,23,1.5
COc1ccc(OCC(=O)Nc2ccc(N3CCN(C(=O)c4ccco4)CC3)cc2)cc1,-13,95,110,12,22,2.3
O=C(Nc1nc(-c2ccccc2)cs1)C1COc2ccccc2O1 (configuration not stated),-12,89,105,13,-3,1.4
Cc1ccc(CSc2nnc(-c3ccncc3)n2C)cc1,5,91,95,17,10,1.1
Cc1[nH]c2ccccc2c1C(=O)CSC(=S)N1CCCCC1,-48,109,144*,-7,53,1.9
Fc1cc(F)cc(NC(=S)N2CCC(c3ccccc3)C2)c1 (configuration not stated),-44,104,141*,2,66,2.1
COc1ccccc1NC(=O)c1cc2ccccc2o1,-58,165*,154*,-73,46,2.4
CCCC(=O)NCc1ccncc1,1,99,99,5,-9,1.1
Cc1ccccc1C(=O)Nc1ccc(Cl)cn1,-32,95,129*,14,68,2.5
CC(C)OC(=O)c1ccc(NC(=O)C2C3CC4OC(=O)C2C4C3)cc1 (configuration not stated),-36,113,133*,-12,47,1.2
NNC(=O)CN1CCCc2ccccc21,-54,107,148*,-7,103,0.91
COc1cc(/C=N/Nc2ccccc2[N+](=O)[O-])ccc1OC(=O)c1ccccc1F,-8,111,107,-10,193*,1.7
Cc1ccc(C#N)c(SCC(=O)Nc2nccs2)n1,-16,93,112,13,175*,2.4
COCCn1c(CN2CCc3ccccc3C2)nc2c1c(=O)n(C)c(=O)n2C,12,97,89,12,10,0.76
CCNC(=S)N/N=C(\C)c1cccc([N+](=O)[O-])c1,-9,97,108,7,23,0.95
COc1ccc(/C=C2\SC(=O)N(CCNC(=O)CCS(=O)(=O)c3ccc(C)cc3)C2=O)cc1,-34,121,131*,-18,53,2.8
CCC(CC)NC(=O)COC(=O)CCC(=O)c1ccc(Cl)cc1,-2,98,102,7,2,1.1
CCOC(=O)c1[nH]ncc1CN1CCN(Cc2ccccc2)C(CCO)C1 (configuration not stated),12,101,88,3,5,1.4
SMILES,STAT1 inh,STAT3 act,STAT1 activator,STAT3 inh,APP 5'UTR act,NF-kB expr up
CC(C)(C)SCCNC(=O)c1ccccc1,-30,120,139*,-24,.,1.8
Cc1ccc(-c2cc(=O)c3cc(Cl)ccc3[nH]2)cc1,-44,.,143*,.,138*,1.8
O=c1cc(-c2ccccc2)[nH]c2ccc(F)cc12,-8,117,107,-23,-92,2.8
Cc1ccc(SCC(=O)NCCSC(C)(C)C)cc1,-15,108,112,-9,-3,1.6
CN(C)CCNc1ncnc2c1cnn2-c1ccc(Cl)cc1,-19,105,118,3,92,2.3
NNc1nc2c(-c3ccc(Cl)cc3)nnn2c2ccccc12,-41,144*,135*,-54,106,1.1
CCN1C(=C(C#N)C#N)C=Cc2cc(C)ccc21,-11,95,110,17,11,1.3
COc1n[nH]c(C(=O)Nc2nc3ccccc3s2)c1[N+](=O)[O-],-41,123,134*,-22,17,1.5
NNC(=O)c1cc2ccccc2[nH]1,8,115,92,-15,-90,1.3
CC(C)S(=O)(=O)CC(=O)c1ccc(Cl)cc1,2,100,97,7,7,1
COc1ccc(-n2c(=O)c3ccccc3n(CC(=O)OCc3ccccc3)c2=O)cc1OC,17,89,84,15,16,1
Cc1cc(C(=O)CSc2cccc[n+]2[O-])c(C)n1-c1ccccc1,11,68,90,42,149*,3.8*
CC(=O)c1cc2c(cc1NC(=O)CN1CCCCCCC1)OCO2,11,98,90,6,-2,1.1
CCOC(=O)c1ccc(NC(=O)N2CCN(Cc3ccccc3)CC2)cc1,-10,133*,108,-28,15,0.83
C=CCN1C(=O)c2cccc3c(N4CCCCC4)ccc(c23)C1=O,-30,95,126,8,28,1.6
CC1C/C(=N\NC(=O)c2ccc(NS(=O)(=O)c3ccc(Br)cc3)cc2)CC(C)(C)C1 (configuration not stated),-29,109,127,-1,-11,0.99
COc1ccc(OC)c(/C=C2\SC(=S)N(Cc3cccnc3)C2=O)c1,0,95,100,8,-13,3.9*
CN(C)S(=O)(=O)Oc1cccc(C(=O)Nc2ccc(Cl)c(Cl)c2)c1,-41,83,137*,21,174*,4.2*
COc1ccc(S(=O)(=O)Nc2ccc(N3CCOCC3)nc2)cc1,2,97,97,11,-16,1.2
COC(=O)CCC(=O)Nc1ccc(N=Nc2ccccc2)cc1,-37,95,133*,17,54,2.6
Cc1nc(NC2=NCN(CCCN3CCOCC3)CN2)nc2c(C)cccc12,-10,183*,109,-86,-16,1.2
O=C(Cc1ccccc1)Nc1nc2ccccc2s1,-32,108,125,-8,54,7.1*
O=C(NC(=S)Nc1ccc(-c2ccc(CO)o2)cc1)c1cccs1,1,91,98,12,2,1.3
COc1cc(SC)ccc1C(=O)Nc1ncc(C)s1,90*,16,16,100*,128,0.9
